pIC50: −log10 of the molar value.
How the values were obtained:
MDA-MB-231 [1] = assay: Inhibition of the growth of MDA-MB 231 human breast cancer cells; format: functional, cell-based
Tubulin (Bos taurus) = Tubulin (Bos taurus) (UniProt Q6B856+Q862L2+Q862F3); assay: Inhibition of colchicine binding to tubulin; format: functional; conditions: concentration not given here
Summary of the method: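 Calf brain tubulin (prepared as for polymerization) diluted 1:10 in ice-cold PEM buffer (PIPES, EGTA, MgSO4, pH 6.6-6.7); 1 µM [3H]colchicine with 10 µM inhibitor, DMSO vehicle, 30 min at 37 °C; GTP added on ice, filtered through DEAE-cellulose, washed; tubulin-bound radioactivity by scintillation counting, tubulin-free mixtures as background. Mean of two independent experiments.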

MCF7 = assay: Inhibition of estrogen receptor positive MCF-7 human breast cancer cell proliferation; format: functional, cell-based
Summary of the method: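 MCF-7 cells in EMEM with 10% FCS; treatment medium contains dextran-charcoal-treated FCS; exposure ca. 8 days; glutaraldehyde fixation, crystal violet staining, optical density read at 578 nm.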

Tubulin [2] = molecular target: T1, Tubulin (Bos taurus, UniProt Q6B856+Q862L2+Q862F3); assay: Inhibition of tubulin polymerization using isolated calf brain at 26 degrees C; format: functional
MDA-MB-231 [3] = assay: Inhibition of estrogen receptor negative MDA-MB 231 breast cancer cell proliferation at 1 uM; format: functional, cell-based; conditions: Homo sapiens
Summary of the method: (§1)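 MDA-MB 231 cells grown in McCoy-5a with L-glutamine, gentamycin, NaHCO3 and 5% FCS, 5% CO2, 37 °C. Cells were seeded in 96-well plates and grown 2–3 days, then given medium containing compound; controls had 0.1% DMF. After about 4 days, cells were fixed with 1% glutaric dialdehyde, stained with 0.02% crystal violet, extracted with 70% EtOH, and OD578 was read against initial density.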

Tubulin [4] = molecular target: T1, Tubulin; assay: Inhibition of tubulin polymerization using isolated calf brain; format: functional
Summary of the method: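 Twice-cycled, MAP-containing calf brain microtubules depolymerized in PEMG buffer (0.8 M glutamate, pH 6.6-6.7) at 0 °C; compound in DMSO, preincubated 15 min at 37 °C, chilled, GTP added; turbidity at 350 nm over 20 min after shift from 2 to 37 °C.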

MDA-MB-231 [5] = assay: Inhibition of estrogen receptor negative MDA-MB 231 breast cancer cell proliferation at 10 uM; format: functional, cell-based; conditions: Homo sapiens; summary of the method: as §1
[6] = molecular target: Tubulin alpha chain (Bos taurus) (UniProt P81947); assay: Inhibition of colchicine binding to tubulin; conditions: concentration not given here
Tubulin [7] = molecular target: T1, Tubulin; assay: Inhibition of tubulin polymerization using isolated calf brain at 37 degrees C; format: functional
MDA-MB-231 [8] = assay: Inhibition of estrogen receptor negative MDA-MB 231 breast cancer cell proliferation; format: functional, cell-based; conditions: Homo sapiens
Summary of the method: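 MDA-MB 231 cells (hormone-independent) in McCoy-5a with 5% FCS, grown 2–3 days in 96-well plates at 37 °C, 5% CO2, then medium with test compound (DMF stock; 0.1% DMF controls) for about 4 days; glutaraldehyde fixation, 0.02% crystal violet staining, ethanol extraction, OD 578 nm versus initial density. IC50 from two independent experiments.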

Sequence of Tubulin alpha chain (Bos taurus) (P81947 whole entry, looked up): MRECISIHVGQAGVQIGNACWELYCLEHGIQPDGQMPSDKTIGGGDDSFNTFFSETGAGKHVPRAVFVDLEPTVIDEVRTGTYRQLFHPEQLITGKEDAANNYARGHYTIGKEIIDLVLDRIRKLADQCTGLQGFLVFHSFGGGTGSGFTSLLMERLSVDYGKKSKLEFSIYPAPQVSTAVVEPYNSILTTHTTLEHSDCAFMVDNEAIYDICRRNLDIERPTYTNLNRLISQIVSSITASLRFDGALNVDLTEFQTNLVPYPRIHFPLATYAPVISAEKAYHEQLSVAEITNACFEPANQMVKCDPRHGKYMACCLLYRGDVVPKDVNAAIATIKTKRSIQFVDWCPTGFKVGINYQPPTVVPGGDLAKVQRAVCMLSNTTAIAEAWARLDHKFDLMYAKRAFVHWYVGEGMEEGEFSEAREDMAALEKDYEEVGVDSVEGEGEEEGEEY

| SMILES | pIC50 (MDA-MB-231 [1]) | pIC50 (MCF7) | also measured |
| --- | --- | --- | --- |
| CCCC1Cc2cc(OC)ccc2-c2c(C=O)c3ccc(OC)cc3n21 (stereo unspecified) | < 5.00 |  |  |
| CCCCC1Cc2cc(OC)ccc2-c2c(C(C)=O)c3ccc(OC)cc3n21 (stereo unspecified) | < 5.00 |  |  |
| CCCCC1Cc2cc(O)ccc2-c2c(C=O)c3ccc(O)cc3n21 (stereo in doubt; (+)-6c) [listing 1 of 2 here] |  |  | inhibition (Tubulin (Bos taurus)): 69% |
| CCCCC1Cc2cc(OC)ccc2-c2c(C=O)c3cc(OC)c(OC)cc3n21 (stereo unspecified) | 5.05 |  |  |
| CCCC1Cc2cc(O)ccc2-c2c(C=O)c3ccc(O)cc3n21 (stereo unspecified) | 6.52 | 6.54 |  |
| CC/C(=C(\c1ccccc1)c1ccc(OCCN(C)C)cc1)c1ccccc1 [TAMOXIFEN] |  | 6.82 |  |
| CCCCC1Cc2cc(O)ccc2-c2c(C(C)=O)c3ccc(O)cc3n21 (stereo unspecified) | 5.66 | 5.60 |  |
| COc1cc2c(cc1O)CC[C@@H]1[C@@H]2CC[C@]2(C)[C@@H](O)CC[C@@H]12 [2-METHOXYESTRADIOL] |  |  | IC50 (Tubulin [2]): 12000 nM; pIC50 (MDA-MB-231 [3]): 6.60; IC50 (Tubulin [4]): 60000 nM; pIC50 (MDA-MB-231 [5]): 5.30; inhibition [6]: 44% |
| CCCCC1Cc2cc(OC)ccc2-c2c(C#N)c3cc(OC)c(OC)cc3n21 (stereo unspecified) | 5.57 |  |  |
| CC[C@]1(O)C[C@@H]2CN(CCc3c([nH]c4ccccc34)[C@@](C(=O)OC)(c3cc4c(cc3OC)N(C)[C@H]3[C@@](O)(C(=O)OC)[C@H](OC(C)=O)[C@]5(CC)C=CCN6CC[C@]43[C@@H]65)C2)C1 [VINBLASTINE] | 7.96 |  |  |
| CCCC1Cc2cc(O)ccc2-c2c(C=O)c3ccc(O)cc3n21 (single isomer, unassigned; (+)) [listing 1 of 2 here] |  |  | IC50 (Tubulin [4]): 11000 nM |
| CCCCC1Cc2cc(OC)ccc2-c2c(/C=N/C)c3ccc(OC)cc3n21 (stereo unspecified) | 5.11 |  |  |
| CCCC1Cc2cc(O)ccc2-c2c(C=O)c3ccc(O)cc3n21 (single isomer, unassigned; (-)) [listing 1 of 2 here] |  |  | IC50 (Tubulin [4]): > 70000 nM |
| CCCCC1Cc2cc(OC)ccc2-c2c(C=O)c3cc(OC)ccc3n21 (stereo unspecified) | < 5.00 |  |  |
| CCCCC1Cc2cc(O)ccc2-c2cc3cc(O)c(O)cc3n21 (stereo unspecified) | < 5.00 | < 5.00 |  |
| CCCCC1Cc2cc(O)ccc2-c2c(C=O)c3cc(O)c(O)cc3n21 (stereo unspecified) | 5.49 | < 5.00 | IC50 (Tubulin [7]): 19000 nM |
| COc1cc([C@@H]2c3cc4c(cc3[C@H](O)[C@H]3COC(=O)[C@H]23)OCO4)cc(OC)c1OC [PODOFILOX] | 7.59 |  |  |
| CCCCC1Cc2cc(O)ccc2-c2c(C#N)c3cc(O)c(O)cc3n21 (stereo unspecified) | 5.47 | 5.57 | inhibition [6]: 54%; IC50 (Tubulin [7]): 25000 nM |

| SMILES | pIC50 (MDA-MB-231 [1]) | pIC50 (MCF7) | also measured |
| --- | --- | --- | --- |
| CCCCC1Cc2cc(O)ccc2-c2c(C=O)c3ccc(O)cc3n21 (stereo unspecified) | 5.85 | 6.66 |  |
| CCCCC1Cc2cc(O)ccc2-c2c(C=O)c3ccc(O)cc3n21 (single isomer, unassigned; (-)) [listing 1 of 2 here] |  |  | inhibition (Tubulin (Bos taurus)): 22% |
| COc1cc2c(c(OC)c1OC)-c1ccc(OC)c(=O)cc1[C@@H](NC(C)=O)CC2 [COLCHICINE] | 7.52 |  |  |
| CCCC1Cc2cc(O)ccc2-c2c(C=O)c3ccc(O)cc3n21 (single isomer, unassigned; (+)) [listing 2 of 2 here] |  |  | inhibition (Tubulin (Bos taurus)): 53% |
| CCCCC1Cc2cc(OC)ccc2-c2c(CNC)c3ccc(OC)cc3n21 (stereo unspecified) | 5.68 |  |  |
| CCCCC1Cc2cc(OC)ccc2-c2c(C#N)c3ccc(OC)cc3n21 (stereo unspecified) | 5.51 |  |  |
| CCCCC1Cc2cc(OC)ccc2-c2c(/C=N/O)c3ccc(OC)cc3n21 (stereo unspecified) | < 5.00 |  |  |
| CCCCC1Cc2cc(O)ccc2-c2c(C=O)c3ccc(O)cc3n21 (stereo in doubt; (+)-6c) [listing 2 of 2 here] |  |  | IC50 (Tubulin [4]): 3100 nM |
| CCCCC1Cc2cc(O)ccc2-c2c(C=O)c3ccc(O)cc3n21 (single isomer, unassigned; (-)) [listing 2 of 2 here] |  |  | IC50 (Tubulin [4]): > 60000 nM |
| CCCCC1Cc2cc(OC)ccc2-c2c(C=O)c3ccc(OC)cc3n21 (stereo unspecified) | 5.06 |  |  |
| CCC1Cc2cc(O)ccc2-c2c(C=O)c3ccc(O)cc3n21 (stereo unspecified) | 5.55 | 5.60 |  |
| CCCC1Cc2cc(O)ccc2-c2c(C=O)c3ccc(O)cc3n21 (single isomer, unassigned; (-)) [listing 2 of 2 here] |  |  | inhibition (Tubulin (Bos taurus)): 27% |
| CCCCC1Cc2cc(O)ccc2-c2c(C=O)c3cc(O)ccc3n21 (stereo unspecified) | 6.70 | 6.19 | IC50 (Tubulin [7]): 19000 nM |
| CCCCC1Cc2cc(OC)ccc2-c2c(/C=N/Cc3ccccc3)c3ccc(OC)cc3n21 (stereo unspecified) | 5.24 |  |  |
| CCCCC1Cc2cc(O)ccc2-c2c(/C=N/Cc3ccccc3)c3ccc(O)cc3n21 (stereo unspecified) | 5.68 | 6.59 |  |
| CCCCC1Cc2cc(OC)ccc2-c2cc3cc(OC)c(OC)cc3n21 (stereo unspecified) | < 5.00 |  |  |
| CCCCC1Cc2cc(O)ccc2-c2c(C#N)c3ccc(O)cc3n21 (stereo unspecified) |  | 6.27 | inhibition [6]: 48%; IC50 (Tubulin [7]): 13000 nM; pIC50 (MDA-MB-231 [8]): 6.52 |
| CCCCC1Cc2cc(OC)ccc2-c2c(CNCc3ccccc3)c3ccc(OC)cc3n21 (stereo unspecified) | 5.15 |  |  |

Source: ChEMBL document CHEMBL1130198, “Inhibition of tubulin polymerization by 5,6-dihydroindolo[2,1-alpha]isoquinoline derivatives” (J Med Chem, 1997)
